≈ marks a conversion by molar mass, not a printed value.
What was measured:
[1] = test system: Klebsiella pneumoniae; assay: Minimum inhibitory concentration against Klebsiella pneumoniae; type: functional
Method in brief: (§1)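 Agar dilution on defined peptide susceptibility medium with peptide in serial twofold dilutions. Strains subcultured on blood or chocolate agar. Inoculum from overnight culture in liquid peptide medium, diluted to approx 1×10^7 cfu/mL, applied by Steers replicator. Plates incubated overnight at 37 °C. MIC taken as lowest concentration permitting fewer than ten colonies at 16–18 h.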

[2] = test system: Escherichia coli; assay: Minimum inhibitory concentration against Escherichia coli; type: functional; method in brief: as §1
[3] = test system: Serratia marcescens; assay: Minimum inhibitory concentration against Serratia marcescens; type: functional; method in brief: as §1
[4] = test system: Shigella flexneri; assay: Minimum inhibitory concentration against Shigella flexneri; type: functional; method in brief: as §1
[5] = test system: Enterobacter cloacae; assay: Minimum inhibitory concentration against Enterobacter cloacae; type: functional; method in brief: as §1
[6] = test system: Staphylococcus epidermidis; assay: Minimum inhibitory concentration against Staphylococcus epidermidis; type: functional; method in brief: as §1
[7] = test system: Salmonella typhimurium; assay: Minimum inhibitory concentration against Salmonella Typhimurium
[8] = test system: Morganella morganii; assay: Minimum inhibitory concentration against Morganella morganii; type: functional; method in brief: as §1
[9] = test system: Pseudomonas aeruginosa; assay: Minimum inhibitory concentration against Pseudomonas aeruginosa; type: functional; method in brief: as §1
[10] = test system: Enterococcus faecalis; assay: Minimum inhibitory concentration against Streptococcus faecalis; type: functional; method in brief: as §1
[11] = test system: Haemophilus influenzae; assay: Minimum inhibitory concentration against Hemophilus influenzae; type: functional
Method in brief: (§2)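 Agar dilution on defined peptide susceptibility medium with hemin (25 μg/mL), NAD (25 μg/mL) and Isovitalex (1%) added, peptide in serial twofold dilutions. Colonies from overnight chocolate or blood agar resuspended in liquid peptide medium to 10⁸ cfu/mL, applied by Steers replicator. Incubation overnight at 37 °C under 7% CO₂. MIC: lowest concentration giving fewer than ten colonies at 16–18 h.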

[12] = test system: Streptococcus pyogenes; assay: Minimum inhibitory concentration against Streptococcus pyogenes; type: functional; method in brief: as §2
[13] = test system: Streptococcus agalactiae; assay: Minimum inhibitory concentration against Streptococcus agalactiae; type: functional; method in brief: as §2
[14] = test system: Klebsiella aerogenes; assay: Minimum inhibitory concentration against Enterobacter aerogenes; type: functional; method in brief: as §1
[15] = test system: Proteus mirabilis; assay: Minimum inhibitory concentration against Proteus mirabilis; type: functional; method in brief: as §1
[16] = test system: Staphylococcus aureus; assay: Minimum inhibitory concentration against Staphylococcus aureus; type: functional; method in brief: as §1
[17] = test system: Salmonella typhimurium; assay: Minimum inhibitory concentration against Salmonella Typhimurium; type: functional, Salmonella enterica subsp. enterica serovar Typhimurium; conditions: Salmonella enterica; method in brief: as §1

SMILES	MIC [1]	MIC [2]	MIC [3]	MIC [4]	MIC [5]	MIC [6]	MIC [7]	MIC [8]	MIC [9]	MIC [10]	MIC [11]	MIC [12]	MIC [13]	MIC [14]	MIC [15]	MIC [16]	MIC [17]
C[C@H](N)C(=O)N[C@@H](C)C(=O)O.O=C(O)C(F)(F)F	> 100 µg/mL	> 100 µg/mL	> 100 µg/mL	> 100 µg/mL	> 100 µg/mL	> 100 µg/mL	> 100 µg/mL	> 100 µg/mL	> 100 µg/mL	> 100 µg/mL	> 100 µg/mL	> 100 µg/mL	> 100 µg/mL	> 100 µg/mL	> 100 µg/mL	> 100 µg/mL	–
C#CC[C@@H](NC(=O)[C@H](N)CCl)C(=O)O.O=C(O)C(F)(F)F	> 100 µg/mL	> 100 µg/mL	> 100 µg/mL	> 100 µg/mL	> 100 µg/mL	> 100 µg/mL	–	> 100 µg/mL	> 100 µg/mL	> 100 µg/mL	> 100 µg/mL	> 100 µg/mL	> 100 µg/mL	> 100 µg/mL	> 100 µg/mL	> 100 µg/mL	> 100 µg/mL
C[C@@H](N)C(=O)N[C@H](CCl)C(=O)O.O=C(O)C(F)(F)F	> 100 µg/mL	> 100 µg/mL	> 100 µg/mL	> 100 µg/mL	> 100 µg/mL	> 100 µg/mL	–	> 100 µg/mL	> 100 µg/mL	> 100 µg/mL	> 100 µg/mL	> 100 µg/mL	> 100 µg/mL	> 100 µg/mL	> 100 µg/mL	> 100 µg/mL	> 100 µg/mL
C[C@@H](NC(=O)[C@H](N)CCl)C(=O)O.O=C(O)C(F)(F)F	> 100 µg/mL	> 100 µg/mL	> 100 µg/mL	> 100 µg/mL	> 100 µg/mL	> 100 µg/mL	–	> 100 µg/mL	> 100 µg/mL	> 100 µg/mL	> 100 µg/mL	> 100 µg/mL	> 100 µg/mL	> 100 µg/mL	> 100 µg/mL	> 100 µg/mL	> 100 µg/mL
C#CC[C@@H](N)C(=O)O	> 100 µg/mL	> 100 µg/mL	> 100 µg/mL	> 100 µg/mL	> 100 µg/mL	> 100 µg/mL	–	> 100 µg/mL	> 100 µg/mL	> 100 µg/mL	> 100 µg/mL	> 100 µg/mL	> 100 µg/mL	> 100 µg/mL	> 100 µg/mL	50 µg/mL (≈ 442 µM)	> 100 µg/mL
